Results reported in the RNAGym collection of RNA variant scans (doi:10.1126/science.aae0568).
Fewer inactive variants are shown than the library holds.

B1: tRNA (parent)
chain: GUUCCGUUGGCGUAAUGGUAACGCGUCUCCCUCCUAAGGAGAAGACUGCGGGUUCGAGUCCCGUACGGAACG

Variants of: B1
Assay: yeast fitness relative to wild type (ratio to wild type); higher = fitter; tRNA-Arg(CCU), competitive growth, 37 C, YPD
Procedure, shortened: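 Gene amplicons from the start population and from each of six end populations were read by 100-nucleotide paired-end sequencing. Those end populations came from pooled Saccharomyces cerevisiae strains carrying tRNA-Arg(CCU) gene variants at the native locus, competed in YPD at 37°C for 24 hours. Fitness relative to wild type was worked out from changes in genotype frequencies. Genotypes needed ≥ 100 starting reads, and estimates < 0.5 were set to 0.5.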

| Variant | yeast fitness |
| --- | --- |
| A21U A40G A57U C60G G68C | ≤ 0.5 |
| A21U A40U | 0.728 |
| A21U A40U A45U | 0.625 |
| A21U A42C C62G | ≤ 0.5 |
| A21U A42G | 0.583 |
| A21U A42G C49U | ≤ 0.5 |
| A21U A42G C55U A70C | 0.603 |
| A21U A42G G50C U59C | ≤ 0.5 |
| A21U A42U | 0.792 |
| A21U A42U A57G | 0.548 |
| A21U A43C C62U A65U | ≤ 0.5 |
| A21U A43G C62A | ≤ 0.5 |
| A21U A43G G44C | ≤ 0.5 |
| A21U A43U | 0.901 |
| A21U A43U C49G | ≤ 0.5 |
| A21U A45G C49A | ≤ 0.5 |
| A21U A45U | 0.676 |
| A21U A45U G50C U64G | ≤ 0.5 |
| A21U A45U G51A C55G A65C | ≤ 0.5 |
| A21U A57C G58A A70C | ≤ 0.5 |
| A21U A57U | 0.61 |

| Variant | yeast fitness |
| --- | --- |
| A21U A57U C60A G68C | ≤ 0.5 |
| A21U A65C | 0.793 |
| A21U A65G A70C | 0.56 |
| A21U A69C | 0.827 |
| A21U A70C | 0.701 |
| A21U C22A C29G C55A U59C | 0.647 |
| A21U C22A G38C U54G C60A | 0.846 |
| A21U C22G A69U | 0.613 |
| A21U C22G C55A G56C G67C | ≤ 0.5 |
| A21U C22U C30G U59G A65U | ≤ 0.5 |
| A21U C22U C66U A69U | ≤ 0.5 |
| A21U C22U G48C A65G | ≤ 0.5 |
| A21U C22U G51C G52A U59G | ≤ 0.5 |
| A21U C22U U26C | ≤ 0.5 |
| A21U C22U U32A G52C | ≤ 0.5 |
| A21U C22U U59C | ≤ 0.5 |
| A21U C24A A45U | ≤ 0.5 |
| A21U C24G C62G C66U | ≤ 0.5 |
| A21U C24G U54G C55G C62U | ≤ 0.5 |
| A21U C24U A37C | 0.683 |
| A21U C24U A57U A65C A69C | ≤ 0.5 |

| Variant | yeast fitness |
| --- | --- |
| A21U C24U U26A A43U | 0.668 |
| A21U C27A G41C G44A C55U C62G | 0.648 |
| A21U C27A G50C G52C | ≤ 0.5 |
| A21U C27G A36U G39C | ≤ 0.5 |
| A21U C27G C30G | ≤ 0.5 |
| A21U C27G C33G A69U | ≤ 0.5 |
| A21U C27G C33U C34A | ≤ 0.5 |
| A21U C27G U28C C30U U53G C61A | 0.78 |
| A21U C27U C34A | 0.774 |
| A21U C27U G44A | ≤ 0.5 |
| A21U C29A C30U C62G U64A | ≤ 0.5 |
| A21U C29A U35A A43U C62U G68C | ≤ 0.5 |
| A21U C29G | 0.561 |
| A21U C29G G63A | 0.618 |
| A21U C29U | 0.588 |
| A21U C30A A70G | 0.756 |
| A21U C30A U32A U35G G67A | ≤ 0.5 |
| A21U C30G G48A | ≤ 0.5 |
| A21U C30G U32C | ≤ 0.5 |
| A21U C30U | 0.646 |
| A21U C30U A36G G44A | ≤ 0.5 |

| Variant | yeast fitness |
| --- | --- |
| A21U C30U A40C U59C C62U G67U | 0.554 |
| A21U C30U A42C C55U | ≤ 0.5 |
| A21U C30U A65G C66G | 0.638 |
| A21U C30U C46U A69U | ≤ 0.5 |
| A21U C30U U32A G68C | ≤ 0.5 |
| A21U C31A C34A G39C C61A | ≤ 0.5 |
| A21U C31A G39C C62G | ≤ 0.5 |
| A21U C31G | 0.842 |
| A21U C31G A42G U53A G68A | ≤ 0.5 |
| A21U C31G A45C | ≤ 0.5 |
| A21U C31G U32A | 0.585 |
| A21U C33A | 0.578 |
| A21U C33G A42G G44A | 0.541 |
| A21U C33G A42G G44A C61U C66U | ≤ 0.5 |
| A21U C33G A42G G44A U64C | 0.558 |
| A21U C33G A57C | ≤ 0.5 |
| A21U C33G A70U | ≤ 0.5 |
| A21U C33G C55U | ≤ 0.5 |
| A21U C33U G50A | 0.621 |
| A21U C34A | 0.573 |
| A21U C34A G50C | 0.535 |
